Active and inactive are the calls of the source. The rule behind the calls is not given here.
Assays:
[1] = Oral bioavailability in rat; assay type: ADME, organism-based; conditions: in vivo
Ovis aries [2] = assay: Inhibition of acute hyperresponsiveness in Ascaris Suum antigen-induced reversible airway bronchoconstriction sheep model assessed as reduction in lung resistance at 10 mg/kg, po bid administered and measured after 16 hrs
Ovis aries [3] = assay: Effect on late asthmatic response in Ascaris Suum antigen-induced reversible airway bronchoconstriction sheep model assessed as reduction in lung resistance at 10 mg/kg, po bid administered 2 hrs before antigen challenge measured 5 to 8 hrs after challenge; assay type: functional; parameters: scale not given: the % may be the effect or the level left
Blood [4] = assay: Inhibition of PGE2 production in human whole blood at 0.039 uM; assay type: functional
Procedure, shortened: (§1)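 Human whole blood stimulated with calcium ionophore A23187 at 30 µM. Several arachidonic acid metabolites (LTB4, PGE2, PGF2α, TXB2) and PAF production were quantified.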

Blood [5] = assay: Inhibition of PAF production in human whole blood at 0.039 uM; assay type: functional; procedure, shortened: as §1
[6] = Plasma concentration in adjuvant-induced arthritis Lewis rat model at 25 mg/kg, po after 4 hrs; assay type: ADME, organism-based; parameters: dose 25 mg/kg, route oral
Rattus norvegicus [7] = assay: Reduction in cartilage damage in Freund's adjuvant-induced arthritis Lewis rat model at 5 mg/kg, po for 11 days; assay type: functional, organism-based; parameters: dose 5 mg/kg
Procedure, shortened: (§2)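 Arthritis was induced in Lewis rats by intradermal complete Freund's adjuvant at the base of the tail. Oral treatment began on day 8, when mean clinical joint scores were 12, and continued for 11 days. Tarsal joints were taken at necropsy and lesions were scored histologically in blinded fashion.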

Rattus norvegicus [8] = assay: Inhibition of PGE2 production in carrageenan-stimulated rat air pouch model at 5 mg/kg, po after 6 hrs; assay type: functional
Procedure, shortened: (§3)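 Carrageenan was injected into a preformed air pouch 2 h after oral drug. Pouch contents were removed 6 h later and PGE2 was quantified.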

[9] = Inhibition of cytosolic phospholipase A2alpha by GLU micelle assay
Procedure, shortened: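 Micellar assay with 7-hydroxycoumarinyl-γ-linolenate (GLU) substrate, presenting inhibitor and substrate to the enzyme in high-lipid micelles. Each run gives the mean of duplicate assays, and values come from at least two runs.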

[10] = molecular target: T1, Cytosolic phospholipase A2 beta (Homo sapiens) (UniProt P0C869); assay: Inhibition of cytosolic phospholipase A2beta at 0.5 uM
T1 sequence (whole entry): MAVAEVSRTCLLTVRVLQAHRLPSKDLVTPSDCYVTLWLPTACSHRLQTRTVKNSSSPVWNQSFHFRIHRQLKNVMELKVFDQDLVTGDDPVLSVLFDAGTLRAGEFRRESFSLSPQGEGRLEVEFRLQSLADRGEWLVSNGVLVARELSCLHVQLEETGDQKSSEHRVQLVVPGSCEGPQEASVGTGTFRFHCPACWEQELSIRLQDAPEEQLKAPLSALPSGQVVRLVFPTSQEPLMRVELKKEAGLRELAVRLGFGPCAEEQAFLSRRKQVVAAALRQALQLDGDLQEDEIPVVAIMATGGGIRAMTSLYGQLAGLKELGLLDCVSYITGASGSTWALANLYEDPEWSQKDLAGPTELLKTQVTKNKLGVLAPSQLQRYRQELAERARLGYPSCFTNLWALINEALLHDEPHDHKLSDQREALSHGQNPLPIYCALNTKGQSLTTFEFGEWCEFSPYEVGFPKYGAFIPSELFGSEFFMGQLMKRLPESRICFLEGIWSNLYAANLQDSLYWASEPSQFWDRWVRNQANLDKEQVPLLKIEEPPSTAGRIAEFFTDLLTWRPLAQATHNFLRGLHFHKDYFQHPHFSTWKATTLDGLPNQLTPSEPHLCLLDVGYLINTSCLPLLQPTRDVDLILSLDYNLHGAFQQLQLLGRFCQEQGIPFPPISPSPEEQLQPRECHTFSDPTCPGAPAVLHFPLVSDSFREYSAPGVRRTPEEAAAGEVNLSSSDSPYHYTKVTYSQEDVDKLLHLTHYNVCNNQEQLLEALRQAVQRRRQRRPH
Procedure, shortened: (§4)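 Isolated enzyme activity on PAPC (1-palmitoyl-2-arachidonoyl-sn-glycero-3-phosphocholine) liposome substrate.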

[11] = Plasma clearance in Sprague-Dawley rat at 2 mg/kg, iv; assay type: ADME, organism-based; parameters: dose 2 mg/kg, route intravenous
Mus musculus = assay: Plasma concentration in collagen-induced arthritis mouse model at 100 mg/kg, po twice daily after 12 to 14 hrs; assay type: ADME, organism-based; parameters: dose 100 mg/kg, route oral; conditions: in vivo
Blood [12] = assay: Inhibition of LTB4 production in human whole blood at 0.039 uM; assay type: functional; procedure, shortened: as §1
[13] = test system: Prostaglandin G/H synthase 2, cyclooxygenase-2; assay: Inhibition of COX2 in microsomes at 100 uM
[14] = Plasma concentration in adjuvant-induced arthritis Lewis rat model at 25 mg/kg, po after 16 hrs; assay type: ADME, organism-based; parameters: dose 25 mg/kg, route oral
[15] = Plasma concentration in collagen-induced arthritis mouse model at 100 mg/kg, po twice daily after 3 hrs; assay type: ADME, organism-based; parameters: dose 100 mg/kg, route oral
Blood [16] = assay: Inhibition of PGF2alpha production in human whole blood at 0.039 uM; assay type: functional; procedure, shortened: as §1
[17] = Ratio of AUC in Sprague-Dawley rat at 25 mg/kg, po to IC50 for TXB2 production in Sprague-Dawley rat whole blood; assay type: functional
Rattus norvegicus [18] = assay: Reduction in synovitis damage in Freund's adjuvant-induced arthritis Lewis rat model at 25 mg/kg, po for 11 days; assay type: functional, organism-based; parameters: dose 25 mg/kg; procedure, shortened: as §2
Rattus norvegicus [19] = assay: Reduction in synovitis damage in Freund's adjuvant-induced arthritis Lewis rat model at 50 mg/kg, po for 11 days; assay type: functional, organism-based; parameters: dose 50 mg/kg; procedure, shortened: as §2
[20] = Plasma concentration in adjuvant-induced arthritis Lewis rat model at 50 mg/kg, po after 16 hrs; assay type: ADME, organism-based; parameters: dose 50 mg/kg, route oral
Blood [21] = assay: Inhibition of TXB2 production in human whole blood at 0.039 uM; assay type: functional; procedure, shortened: as §1
MC9 [22] = assay: Inhibition of PGF2apha production in arachidonic acid-stimulated mouse MC9 cells; assay type: functional, cell-based
MC9 [23] = assay: Inhibition of PGF2alpha production in mouse MC9 cells; assay type: functional, cell-based
Rattus norvegicus [24] = assay: Reduction in cartilage damage in Freund's adjuvant-induced arthritis Lewis rat model at 50 mg/kg, po for 11 days; assay type: functional, organism-based; parameters: dose 50 mg/kg; procedure, shortened: as §2
Rattus norvegicus [25] = assay: Inhibition of carrageenan-induced paw edema in Sprague-Dawley rat administered 2 hrs before carrageenan challenge at 25 mg/kg, po; assay type: functional
MC9 [26] = assay: Inhibition of LTB4 production in mouse MC9 cells; assay type: functional, cell-based
[27] = Plasma concentration in adjuvant-induced arthritis Lewis rat model at 5 mg/kg, po after 4 hrs; assay type: ADME, organism-based; parameters: dose 5 mg/kg, route oral
Rattus norvegicus [28] = assay: Reduction in cartilage damage in Freund's adjuvant-induced arthritis Lewis rat model at 25 mg/kg, po for 11 days; assay type: functional, organism-based; parameters: dose 25 mg/kg; procedure, shortened: as §2
[29] = Inhibition of cytosolic phospholipase A2alpha
Rattus norvegicus [30] = assay: Reduction in synovitis damage in Freund's adjuvant-induced arthritis Lewis rat model at 5 mg/kg, po for 11 days; assay type: functional, organism-based; parameters: dose 5 mg/kg; procedure, shortened: as §2
[31] = Inhibition of secreted phospholipase A2 at 0.5 uM
Procedure, shortened: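 Type II secreted PLA2 activity measured with PAPE (1-palmitoyl-2-arachidonoyl-sn-glycero-3-phosphoethanolamine) liposomes as substrate.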

Rattus norvegicus [32] = assay: Inhibition of carrageenan-induced paw edema in po dosed Sprague-Dawley rat administered 2 hrs before carrageenan challenge; assay type: functional
Rattus norvegicus [33] = assay: Inhibition of PGE2 production in carrageenan-stimulated orally dosed rat air pouch model after 6 hrs; assay type: functional; conditions: po; procedure, shortened: as §3
[34] = Plasma concentration in adjuvant-induced arthritis Lewis rat model at 5 mg/kg, po after 16 hrs; assay type: ADME, organism-based; parameters: dose 5 mg/kg, route oral
[35] = molecular target: T2, Cytosolic phospholipase A2 gamma (Homo sapiens) (UniProt Q9UP65); assay: Inhibition of cytosolic phospholipase A2gamma at 0.5 uM; procedure, shortened: as §4
T2 sequence (whole entry): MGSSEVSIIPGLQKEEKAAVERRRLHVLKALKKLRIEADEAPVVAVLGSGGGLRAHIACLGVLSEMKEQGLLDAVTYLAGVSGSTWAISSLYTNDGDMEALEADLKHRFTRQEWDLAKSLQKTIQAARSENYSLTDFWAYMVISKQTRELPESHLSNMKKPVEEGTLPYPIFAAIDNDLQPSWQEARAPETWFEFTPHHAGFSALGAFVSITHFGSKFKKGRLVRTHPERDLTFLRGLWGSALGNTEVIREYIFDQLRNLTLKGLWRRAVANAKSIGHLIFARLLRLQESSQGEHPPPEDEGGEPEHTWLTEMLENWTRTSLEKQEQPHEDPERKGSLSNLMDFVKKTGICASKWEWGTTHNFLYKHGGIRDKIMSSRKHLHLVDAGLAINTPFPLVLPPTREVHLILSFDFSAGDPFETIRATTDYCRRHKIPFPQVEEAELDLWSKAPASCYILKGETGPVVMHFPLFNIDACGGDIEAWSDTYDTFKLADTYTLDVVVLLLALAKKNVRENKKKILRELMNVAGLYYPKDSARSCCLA

[36] = test system: Prostaglandin G/H synthase 1, cyclooxygenase-1; assay: Inhibition of COX1 in microsomes at 100 uM
[37] = Inhibition of cytosolic phospholipase A2alpha at 0.020 uM; procedure, shortened: as §4
[38] = Plasma concentration in adjuvant-induced arthritis Lewis rat model at 50 mg/kg, po after 4 hrs; assay type: ADME, organism-based; parameters: dose 50 mg/kg, route oral
Blood [39] = assay: Inhibition of LTB4 production in human whole blood at 0.15 uM; assay type: functional; procedure, shortened: as §1
Blood [40] = assay: Inhibition of PGE2 production in human whole blood at 0.15 uM; assay type: functional; procedure, shortened: as §1
[41] = molecular target: Prostaglandin G/H synthase 2, cyclooxygenase-2 (Homo sapiens) (UniProt P35354); assay: Inhibition of COX2-dependent PGE2 production in IL1B stimulated human A549 cells at 1 uM in presence of arachidonic acid
Chain of Prostaglandin G/H synthase 2, cyclooxygenase-2 (Homo sapiens) (P35354 whole entry, looked up): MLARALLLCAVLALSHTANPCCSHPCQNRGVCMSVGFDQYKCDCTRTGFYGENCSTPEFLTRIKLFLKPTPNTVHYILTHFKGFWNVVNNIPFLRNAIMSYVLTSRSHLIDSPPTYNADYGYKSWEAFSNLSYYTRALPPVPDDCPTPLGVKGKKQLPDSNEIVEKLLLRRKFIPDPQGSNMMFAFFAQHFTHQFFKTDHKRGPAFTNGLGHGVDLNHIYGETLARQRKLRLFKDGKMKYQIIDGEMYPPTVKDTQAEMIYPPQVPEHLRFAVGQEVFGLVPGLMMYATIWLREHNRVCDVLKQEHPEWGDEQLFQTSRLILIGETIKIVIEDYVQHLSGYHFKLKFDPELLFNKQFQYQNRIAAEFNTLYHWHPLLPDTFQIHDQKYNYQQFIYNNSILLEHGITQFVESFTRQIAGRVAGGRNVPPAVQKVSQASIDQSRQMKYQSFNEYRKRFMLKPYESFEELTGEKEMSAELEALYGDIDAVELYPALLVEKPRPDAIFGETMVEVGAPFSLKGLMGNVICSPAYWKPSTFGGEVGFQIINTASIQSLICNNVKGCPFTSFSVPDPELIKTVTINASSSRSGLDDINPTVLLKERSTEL

[42] = molecular target: Prostaglandin G/H synthase 2, cyclooxygenase-2 (Homo sapiens) (UniProt P35354); assay: Inhibition of COX2-dependent PGE2 production in IL1B stimulated human A549 cells at 0.040 uM
Blood [43] = assay: Inhibition of PGF2alpha production in human whole blood at 0.15 uM; assay type: functional; procedure, shortened: as §1
Blood [44] = assay: Inhibition of TXB2 production in human whole blood at 0.15 uM; assay type: functional; procedure, shortened: as §1
Blood [45] = assay: Inhibition of PAF production in human whole blood at 0.15 uM; assay type: functional; procedure, shortened: as §1

| Structure (SMILES) | bioavailability [1] | Activity (Ovis aries [2]) | Activity (Ovis aries [3]) | concentration at 4 h [6] | Activity (Rattus norvegicus [7]) | IC50 [9] | Activity [10] | Cp (Mus musculus) | concentration at 16 h [14] | concentration at 3 h [15] | Activity (Rattus norvegicus [18]) | Activity (Rattus norvegicus [19]) | concentration at 16 h [20] | IC50 (MC9 [22]) | IC50 (MC9 [23]) | Activity (Rattus norvegicus [24]) | IC50 (MC9 [26]) | concentration at 4 h [27] | Activity (Rattus norvegicus [28]) | IC50 [29] | also measured |
| --- | --- | --- | --- | --- | --- | --- | --- | --- | --- | --- | --- | --- | --- | --- | --- | --- | --- | --- | --- | --- | --- |
| Cc1cccc(C)c1CS(=O)(=O)NCCc1c(CCCc2ccc(C(=O)O)cc2)c2cc(Cl)ccc2n1C(c1ccccc1)c1ccccc1 | 4% | Active | 85% | 698 ng/mL | Active | 0.01 µM | inactive | 118 ng/mL | 73 ng/mL | 923 ng/mL | Active | Active | 110 ng/mL | > 1 µM | 0.006 µM | Active | 0.012 µM | 69 ng/mL | Active | < 0.01 µM | inhibition at 0.039 µM (Blood [4]): 79%; inhibition at 0.039 µM (Blood [5]): 57%; inhibition in vivo at 5 mg/kg (Rattus norvegicus [8]): > 50%; clearance [11]: 3 mL/min/kg; inhibition at 0.039 µM (Blood [12]): 78%; Activity [13]: inactive; inhibition at 0.039 µM (Blood [16]): 72%; Ratio [17]: 160 h; inhibition at 0.039 µM (Blood [21]): 72%; inhibition in vivo at 25 mg/kg (Rattus norvegicus [25]): 34%; Activity (Rattus norvegicus [30]): Active; Activity [31]: inactive; ED50 (Rattus norvegicus [32]): 8 mg/kg; ED50 (Rattus norvegicus [33]): 3.5 mg/kg; concentration at 16 h [34]: 26 ng/mL; Activity [35]: inactive; Activity [36]: inactive; inhibition [37]: > 90%; concentration at 4 h [38]: 1140 ng/mL |
| O=C(O)c1ccc(CCCc2c(CCNS(=O)(=O)Cc3ccc(Cl)c(Cl)c3)n(C(c3ccccc3)c3ccccc3)c3ccc(Cl)cc23)cc1 [EFIPLADIB] | 6% | Active | 50% | 1130 ng/mL | Active | 0.04 µM | inactive | 2315 ng/mL | 166 ng/mL | 7200 ng/mL | Active | Active | 692 ng/mL | 0.9 µM | 0.02 µM | Active | 0.02 µM | 147 ng/mL | Active | < 0.01 µM | inhibition at 0.15 µM (Blood [39]): 64%; inhibition at 0.15 µM (Blood [40]): 78%; Activity [41]: inactive; inhibition [42]: > 95%; inhibition at 0.15 µM (Blood [43]): 66%; Activity (Rattus norvegicus [30]): Active; Activity [31]: inactive; inhibition at 0.15 µM (Blood [44]): 57%; ED50 (Rattus norvegicus [32]): 35 mg/kg; ED50 (Rattus norvegicus [33]): 6 mg/kg; concentration at 16 h [34]: 34 ng/mL; inhibition at 0.15 µM (Blood [45]): 50%; Activity [35]: inactive; inhibition [37]: > 90%; concentration at 4 h [38]: 3600 ng/mL |

Reference: ChEMBL document CHEMBL1150415 (J Med Chem, 2008)
